Legend:
[1] = test system: AND TCRtg DP thymocytes (AND.Rag1^−/−H-2^d); assay: CD69 upregulation assay, AND thymocytes; format: cell-based, mouse; conditions: I-E^k-Ig dimers + anti-CD28, overnight
Procedure, shortened: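 Plates coated overnight at 4°C in PBS with 1 µg/well self-peptide-loaded I-E^k-Ig dimer (S2-cell-expressed, Protein A-purified; loaded 72 h at 37°C in 0.2 M citrate–PO₄ pH 5.0, then neutralized with 1 M pH 9.0) plus 10 µg/well anti-CD28. Thymocytes (1 × 10⁶/well) cultured overnight at 37°C in IMDM/10% FCS/2-ME; CD69 by flow cytometry. Two independent experiments.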

[2] = test system: AND TCRtg CD4^+ peripheral T cells; assay: Co-agonist assay; format: cell-based, mouse; conditions: I-E^k-Ig dimers
Procedure, shortened: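 I-E^k-Ig dimers co-loaded with MCC and test or Hb control peptide at ratios of 1:10 to 1:1,000 (pH 5.0 citrate–PO₄, 37°C, 72 h), coated at 1 µg/well in triplicate. One to 2 × 10⁶ purified splenic AND CD4⁺ T cells (H-2^b) were added per well and cultured three days. ³H-TdR was pulsed for the final 18–24 h. Values are mean ± s.d. of triplicates.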

[3] = test system: AND TCRtg CD4^+ T cells in B6.K.Rag1^−/− mice; assay: Homeostatic proliferation assay; format: in vivo, mouse; conditions: 0.5 mg i.p. on days -1 and +1; CFSE, flow cytometry
Procedure, shortened: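 Splenic AND CD4⁺ T cells were labeled with 5 µM CFSE, and 10⁶ cells/mouse were given retro-orbitally on day 0 to B6.K.Rag1⁻/⁻ recipients. Recipients received peptide i.p. (0.5 mg; also 0.1 mg) or Hb₆₄₋₇₆ control on days −1 and +1. After four days, inguinal and axillary nodes were pooled and CD4, Vα11 and CFSE analyzed by flow cytometry; totals counted. n = 8 mice/group over five experiments; Mann-Whitney.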

AND TCRtg DP thymocytes = assay: Thymic reaggregate culture, positive selection of AND; format: cell-based, mouse; conditions: ANV41.2 I-E^k cells, 96 hours
Procedure, shortened: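 DP thymocytes from newborn (3–14 d) AND.Rag1⁻/⁻H-2^d mice, CD8-bead purified (1 × 10⁶), were pelleted with 5 × 10⁵ untreated ANV41.2 I-E^k cells as standing drops on transwells. Peptide was added to the lower well in I-20 plus medium (Hb control 30 µM). Cultures ran 96 h at 37°C, then CD4/CD8 flow for %CD4SP. Mean ± s.e.m. of 5 experiments; Mann-Whitney.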

GKKVITAFNEGLK [Hb] was tested. Which “CD69 upregulation (in words)” value [1] did it give?
The value was “did not upregulate CD69”.

What about the “stimulation of AND T cells (in words)” value ([2]; MCC:peptide 1:20) of the same sequence?
Its value is “stimulatory”.

And the “stimulation of AND T cells (in words)” value ([2]; MCC:peptide 1:1,000)?
The value was “non-stimulatory”.

What about the “homeostatic proliferation of AND TCRtg T cells (in words)” value [3] of the same sequence?
The value was “proliferation of the AND TCRtg T cells”.

What about the “positive selection of AND CD4SP cells (in words)” value (AND TCRtg DP thymocytes) of the same sequence?
The value was “did not positively select AND TCRtg T cells in thymic reaggregate culture”.
